Experimental findings from ChEMBL document CHEMBL3272228, “Antimalarial activity of some novel derivatives of 2,4-diamino-5(p-chlorophenyl)-6-ethylpyrimidine (pyrimethamine)” (J Med Chem, 1976) are described below.

Series [1] relates to Plasmodium berghei. The series is described as follows: Antimalarial activity against Plasmodium berghei KBG13 infected in mouse assessed as increase in host mean survival time at minimum dose. Format: functional. The method in brief: (§1)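 Mice infected with Plasmodium berghei strain KBG 13. Five mice per dose group, with doses up to 640 mg/kg. Read-out is the increase in mean survival time in days, with cured/treated counts recorded. The minimum active dose is the lowest dose showing activity, and survival gain is also reported at that dose.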

Series [2] concerns Plasmodium berghei. The series is described as follows: Antimalarial activity against Plasmodium berghei KBG13 infected in mouse assessed as minimum dose required for activity. Format: functional. The following applies: for minimal effective dose: read-out: MED. The method in brief:
(§2)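 P. berghei strain KBG 13 in mice, groups of five treated, doses up to 640 mg/kg. Scored as increase in mean survival time in days over controls and as cured/treated. Reported values are the lowest dose giving any cure and the lowest dose showing activity.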

Series [3] concerns Plasmodium berghei. Put plainly: Antimalarial activity against Plasmodium berghei KBG13 infected in mouse assessed as disease cures at 640 mg/kg. Format: functional, organism-based. Details: dose 640 mg/kg. An outline of the steps: as §2
In series [4] the test system is Plasmodium berghei. Put plainly: Antimalarial activity against Plasmodium berghei KBG13 infected in mouse assessed as minimum dose required for disease cures. Format: functional. An outline of the steps:
as §2

Series [5] concerns Mus musculus. Put plainly: Toxicity in mouse infected with Plasmodium berghei KBG13 assessed as animal death at 640 mg/kg. Format: organism-based. On the set-up: dose 640 mg/kg. The following applies: in vivo.
For series [6], the species on record is Mus musculus. Put plainly: Toxicity in mouse infected with Plasmodium berghei KBG13 assessed as animal death at 2 times minimum curative dose. Format: organism-based. Particulars: in vivo.
Series [7] deals with Plasmodium gallinaceum. The series is described as follows: Antimalarial activity against Plasmodium gallinaceum infected in chicks assessed as increase in host survival time at 100 to 160 mg/kg. Format: functional. Particulars: dose mg/kg 100-160. An outline of the steps: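 Chicks infected with Plasmodium gallinaceum, in limited testing at doses of 100-160 mg/kg. Activity is expressed as T/C in days of survival at the respective dose levels.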

Series [8] is filed under the species Mus musculus. Put plainly: Toxicity in mouse infected with Plasmodium berghei KBG13 assessed as animal death at 4 times minimum curative dose. Particulars: in vivo. Format: organism-based.
In series [9] the test system is Plasmodium gallinaceum. Put plainly: Antimalarial activity against Plasmodium gallinaceum infected in chicks assessed as increase in host survival at 120 mg/kg. Type of series: functional, organism-based. Details: dose 120 mg/kg. The method in brief: (§3)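 P. gallinaceum in chicks given doses of 100–160 mg/kg. Activity is expressed as T/C, the increase in survival time in days.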

Series [10] has as its system Plasmodium gallinaceum. Put plainly: Antimalarial activity against Plasmodium gallinaceum infected in chicks assessed as increase in host survival. Type of series: functional, organism-based. An outline of the steps:
as §3

Series [11] relates to Plasmodium berghei. Put plainly: Antimalarial activity against Plasmodium berghei KBG13 infected in mouse assessed as increase in host mean survival time at 640 mg/kg. Type of series: functional. An outline of the steps: as §1

Structures are written as SMILES. Calls of active or inactive are those of the source. The calls are words filed in the database; no cut-off is given here.

With `CC(N)c1nc(N)nc(N)c1-c1ccc(Cl)cc1` (configuration not stated), the result in the series with Plasmodium berghei [1], with Plasmodium berghei [2], in the series on Plasmodium berghei [3] and in the series on Plasmodium berghei [4] was inactive.

For the compound `CC(=O)NC(C)c1nc(N)nc(N)c1-c1ccc(Cl)cc1` (racemic), the result in the series on Plasmodium berghei [1], with Plasmodium berghei [2], in the series with Plasmodium berghei [3] and in the series on Plasmodium berghei [4] was inactive.

For the compound `C/C(=N\NC(=N)N)c1nc(N)nc(N)c1-c1ccc(Cl)cc1`, the outcome in the series with Plasmodium berghei [1], in the series on Plasmodium berghei [2], with Plasmodium berghei [3] and in the series on Plasmodium berghei [4] was inactive.

For the compound `C/C(=N\N(C)C)c1nc(N)nc(N)c1-c1ccc(Cl)cc1`, the Activity entry in the series on Mus musculus [5] is “Toxic”. In addition, the MST with Plasmodium berghei [1] turned out to be 3.8 days. In addition, the minimal effective dose in the series on Plasmodium berghei [2] was 40 mg/kg. In the series on Plasmodium berghei [4], the MCD was determined as 320 mg/kg.

For `CCc1nc(N)nc(N)c1-c1ccc(Cl)cc1` [PYRIMETHAMINE], the Activity result in the series filed under Mus musculus [6] is “Toxic”. The MCD in the series on Plasmodium berghei [4] is 40 mg/kg.

`CC(O)c1nc(N)nc(N)c1-c1ccc(Cl)cc1` (racemic): the MST with Plasmodium berghei [1] was 4.7 days; with Plasmodium gallinaceum [7] it was 5.4 days. The minimal effective dose in the series with Plasmodium berghei [2] is 80 mg/kg. For the same compound, in the series with Plasmodium berghei [3], the outcome was Active.

For the compound `CCOC(C)(OCC)c1nc(N)nc(N)c1-c1ccc(Cl)cc1`, the MST with Plasmodium berghei [1] is 3.5 days; in the series with Plasmodium gallinaceum [7], 5.4 days. In the series filed under Mus musculus [8], the Activity entry is listed as “Non-toxic”. For the same compound, the minimal effective dose in the series with Plasmodium berghei [2] is 20 mg/kg. In addition, in the series with Plasmodium berghei [3], the outcome was Active. Moreover, the MCD with Plasmodium berghei [4] amounted to 160 mg/kg.

For `C/C(c1nc(N)nc(N)c1-c1ccc(Cl)cc1)=[N+](\C)[O-]`, in the series on Plasmodium berghei [1], the MST is 3.1 days. Besides, the minimal effective dose in the series on Plasmodium berghei [2] is 160 mg/kg. Also, in the series on Plasmodium gallinaceum [9], the outcome was inactive. The MCD in the series with Plasmodium berghei [4] is 640 mg/kg.

With `CCN(CC)CCCC(C)NC(C)c1nc(N)nc(N)c1-c1ccc(Cl)cc1` (configuration not stated), in the series with Plasmodium gallinaceum [10], the outcome was inactive.

Turning to `CN/N=C(\C)c1nc(N)nc(N)c1-c1ccc(Cl)cc1`, in the series with Mus musculus [5], the Activity entry is given as “Toxic”. The outcome in the series with Plasmodium berghei [1], with Plasmodium berghei [2] and with Plasmodium berghei [4] was inactive.

With `CC(=O)c1nc(N)nc(N)c1-c1ccc(Cl)cc1`, the Activity result in the series on Mus musculus [5] is “Toxic”. Also, in the series on Plasmodium berghei [1], the MST is 5.9 days. The minimal effective dose in the series on Plasmodium berghei [2] came out at 80 mg/kg. The MCD in the series with Plasmodium berghei [4] amounted to 320 mg/kg.

Turning to `COC(C)(OC)c1nc(N)nc(N)c1-c1ccc(Cl)cc1`, the values for the MST in the series with Plasmodium berghei [1] and in the series on Plasmodium gallinaceum [7] were 4.5 days and 5.4 days, respectively. Besides, the minimal effective dose in the series on Plasmodium berghei [2] was determined as 40 mg/kg. The result in the series on Plasmodium berghei [3] was Active. Also, the MCD with Plasmodium berghei [4] is 320 mg/kg.

Regarding `C/C(=N/O)c1nc(N)nc(N)c1-c1ccc(Cl)cc1`, the MST with Plasmodium berghei [11] was 5.4 days; in the series with Plasmodium berghei [1], 3.4 days. In addition, the minimal effective dose in the series with Plasmodium berghei [2] worked out at 160 mg/kg.

For the compound `C/C(=N/N)c1nc(N)nc(N)c1-c1ccc(Cl)cc1`, the MST in the series with Plasmodium berghei [11] was determined as 14.8 days; in the series with Plasmodium berghei [1], 8.4 days. The minimal effective dose in the series with Plasmodium berghei [2] came to 160 mg/kg.
